Values belong to the compound of their own block, whether it stands above or below them.
What was measured:
[1] = target: T1, Tyrosine-protein phosphatase non-receptor type 1 (Homo sapiens) (UniProt P18031); settings: 0.25 uM
T1 sequence (whole entry): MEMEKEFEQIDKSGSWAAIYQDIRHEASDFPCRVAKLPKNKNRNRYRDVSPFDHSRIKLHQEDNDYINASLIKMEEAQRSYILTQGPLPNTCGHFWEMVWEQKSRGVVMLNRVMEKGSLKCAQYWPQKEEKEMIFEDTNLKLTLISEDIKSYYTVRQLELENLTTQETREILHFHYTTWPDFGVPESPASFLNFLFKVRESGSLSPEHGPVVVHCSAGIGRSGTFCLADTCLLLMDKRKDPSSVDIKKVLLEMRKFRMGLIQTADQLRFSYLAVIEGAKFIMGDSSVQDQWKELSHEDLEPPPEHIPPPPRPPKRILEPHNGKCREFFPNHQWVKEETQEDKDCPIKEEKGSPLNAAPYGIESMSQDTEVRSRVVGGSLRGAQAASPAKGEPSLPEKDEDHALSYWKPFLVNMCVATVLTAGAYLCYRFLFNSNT

[2] = target: T2, Tyrosine-protein phosphatase non-receptor type 1 (Homo sapiens, UniProt P18031); experiment: in vitro inhibitory activity against recombinant human Protein Tyrosine Phosphatase 1b
T2 sequence (P18031 whole entry): T1 sequence (whole entry)
Procedure, shortened: (§1)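 Recombinant human PTP1B, diluted in pH 7.4 Tris-HCl/EDTA/β-mercaptoethanol buffer, preincubated 10 min at 37 °C with compound in HEPES pH 7.4. Substrate was the insulin receptor 1142-1153 dodecapeptide phosphorylated at Y1146/1150/1151, 50 µM final. Reaction ran 30 min at 37 °C. Released phosphate was read by malachite green-ammonium molybdate at 650 nm, in quadruplicate. IC50 came from four-parameter logistic regression.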

[3] = in vitro inhibitory activity against He-PTP
[4] = in vitro inhibitory activity against PTP-a
[5] = target: Receptor-type tyrosine-protein phosphatase F (Homo sapiens, UniProt P10586); experiment: in vitro inhibitory activity against LAR
Mus musculus [6] = experiment: percentage decrease in plasma glucose in the ob/ob mouse model at 100 mg/kg/day administered per orally; type: functional; settings: route oral
Procedure, shortened: (§2)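 Genetically obese C57 B1/6J ob/ob diabetic mice, four to six per group, dosed orally once daily for 4 days. Plasma glucose is expressed as percent change relative to the vehicle-treated group, with p < 0.05 versus vehicle. Changes that are not significant are generally less than -15%. Ciglitazone served as the reference standard.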

[7] = target: Dual specificity protein phosphatase 3 (Homo sapiens, UniProt P51452); experiment: in vitro inhibitory activity against Dual specificity protein phosphatase 3
Mus musculus [8] = experiment: percentage decrease in plasma glucose in the ob/ob mouse model at 25 mg/kg/day administered per orally; type: functional; settings: route oral
Procedure, shortened: as §2

[9] = target: T1, Tyrosine-protein phosphatase non-receptor type 1 (Homo sapiens); settings: 0.1 uM
Mus musculus [10] = experiment: Percentage decrease in plasma glucose in the ob/ob mouse model at 100 mg/kg/day administered per orally; type: functional; settings: route oral
Procedure, shortened: as §2

[11] = target: T2, Tyrosine-protein phosphatase non-receptor type 1; experiment: In vitro inhibitory activity against human recombinant protein tyrosine phosphatase 1b (PTP1B)
Procedure, shortened: as §1, with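 “7.4.” for “7.4. Substrate was the insulin receptor 1142-1153 dodecapeptide phosphorylated at Y1146/1150/1151, 50 µM final.”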

Chain of Receptor-type tyrosine-protein phosphatase F (P10586 whole entry): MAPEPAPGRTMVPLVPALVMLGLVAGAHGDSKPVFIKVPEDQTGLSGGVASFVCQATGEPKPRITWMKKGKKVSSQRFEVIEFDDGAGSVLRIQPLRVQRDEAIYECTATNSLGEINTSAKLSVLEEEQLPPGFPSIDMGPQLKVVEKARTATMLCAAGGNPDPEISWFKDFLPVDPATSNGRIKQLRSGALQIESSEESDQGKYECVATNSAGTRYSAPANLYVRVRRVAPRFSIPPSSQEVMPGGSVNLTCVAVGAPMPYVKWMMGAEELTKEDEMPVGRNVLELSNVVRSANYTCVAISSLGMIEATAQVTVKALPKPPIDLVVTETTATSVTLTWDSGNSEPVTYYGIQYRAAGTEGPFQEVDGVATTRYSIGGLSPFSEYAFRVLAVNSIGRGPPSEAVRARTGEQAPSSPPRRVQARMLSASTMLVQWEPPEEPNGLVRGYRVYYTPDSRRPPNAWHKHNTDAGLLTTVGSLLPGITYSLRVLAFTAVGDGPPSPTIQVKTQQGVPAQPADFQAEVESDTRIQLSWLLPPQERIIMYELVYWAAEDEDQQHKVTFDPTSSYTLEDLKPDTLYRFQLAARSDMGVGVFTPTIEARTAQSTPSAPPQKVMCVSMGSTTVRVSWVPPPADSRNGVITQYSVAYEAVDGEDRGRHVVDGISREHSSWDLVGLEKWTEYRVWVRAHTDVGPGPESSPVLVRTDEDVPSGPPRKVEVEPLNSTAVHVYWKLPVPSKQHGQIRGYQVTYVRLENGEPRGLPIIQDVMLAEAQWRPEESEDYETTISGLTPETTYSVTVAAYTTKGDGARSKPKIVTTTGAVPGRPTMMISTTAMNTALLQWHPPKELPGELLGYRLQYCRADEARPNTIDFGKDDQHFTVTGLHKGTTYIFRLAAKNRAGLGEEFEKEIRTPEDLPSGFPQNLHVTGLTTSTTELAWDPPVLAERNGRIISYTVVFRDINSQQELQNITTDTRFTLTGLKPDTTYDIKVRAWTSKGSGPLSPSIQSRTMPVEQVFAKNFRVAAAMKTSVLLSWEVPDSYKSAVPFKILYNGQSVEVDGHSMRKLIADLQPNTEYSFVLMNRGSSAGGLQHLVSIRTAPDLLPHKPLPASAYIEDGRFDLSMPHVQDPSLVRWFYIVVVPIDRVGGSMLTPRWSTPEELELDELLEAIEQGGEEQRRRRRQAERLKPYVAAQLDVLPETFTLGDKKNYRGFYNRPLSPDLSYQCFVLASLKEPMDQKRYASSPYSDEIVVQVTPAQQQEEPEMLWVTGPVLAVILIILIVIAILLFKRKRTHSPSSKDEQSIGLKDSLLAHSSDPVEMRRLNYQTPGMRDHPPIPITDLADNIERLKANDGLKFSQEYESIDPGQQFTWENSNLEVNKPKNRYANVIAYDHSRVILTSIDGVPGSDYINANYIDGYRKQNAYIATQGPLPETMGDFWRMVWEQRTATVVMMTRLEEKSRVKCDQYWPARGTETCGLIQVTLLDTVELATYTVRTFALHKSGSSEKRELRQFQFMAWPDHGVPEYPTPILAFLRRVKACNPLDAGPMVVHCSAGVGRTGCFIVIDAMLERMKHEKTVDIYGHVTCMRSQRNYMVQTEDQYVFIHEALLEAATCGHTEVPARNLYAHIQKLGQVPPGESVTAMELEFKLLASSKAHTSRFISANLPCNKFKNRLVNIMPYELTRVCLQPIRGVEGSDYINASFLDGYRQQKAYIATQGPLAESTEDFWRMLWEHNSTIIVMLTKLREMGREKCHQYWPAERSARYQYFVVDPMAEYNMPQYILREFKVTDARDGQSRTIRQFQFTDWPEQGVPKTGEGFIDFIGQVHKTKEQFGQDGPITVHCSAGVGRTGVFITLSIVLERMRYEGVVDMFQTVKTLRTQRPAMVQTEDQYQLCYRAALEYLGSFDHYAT
Chain of Dual specificity protein phosphatase 3 (P51452 whole entry): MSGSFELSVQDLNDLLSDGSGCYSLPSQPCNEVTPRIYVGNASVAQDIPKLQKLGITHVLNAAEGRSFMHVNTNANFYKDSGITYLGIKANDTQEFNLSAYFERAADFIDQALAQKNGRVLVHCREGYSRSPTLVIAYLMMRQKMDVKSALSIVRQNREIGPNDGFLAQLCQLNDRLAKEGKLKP

Structure (SMILES): O=C(O)/C=C\C(=O)Nc1cc(-c2ccc(-c3c(Cc4ccccc4)oc4ccccc34)cc2)ccc1O
- IC50 [2]: 0.46 µM

Structure (SMILES): O=C(O)[C@H](Cc1ccccc1)Oc1ccc(-c2ccc(-c3c(Cc4ccccc4)oc4ccccc34)cc2)cc1
- IC50 [3]: 7.1 µM
- IC50 [4]: 33.7 µM
- IC50 [5]: 3.25 µM
- Decrease (Mus musculus [6]): 40%
- IC50 [7]: 15.9 µM
- Decrease (Mus musculus [8]): 27%

Structure (SMILES): Cc1oc(-c2ccc(C(F)(F)F)cc2)nc1-c1ccc(-c2ccc(OCC(=O)O)cc2)cc1
- Decrease (Mus musculus [10]): 40%
- IC50 [11]: 0.8 µM

Results, then the compound that gave them:

- Average inhibition [1]: -38
Structure (SMILES): O=C(O)[C@H](Cc1ccccc1)Oc1ccc(-c2ccc(-c3c(Cc4ccc(F)cc4)oc4ccccc34)cc2)cc1

- IC50 [2]: 0.92 µM
Structure (SMILES): O=C(O)CCC(=O)Nc1cc(-c2ccc(-c3c(Cc4ccccc4)oc4ccccc34)cc2)ccc1O

- Average inhibition [9]: -59
Structure (SMILES): CCCc1cc(-c2ccc(-c3c(Cc4ccccc4)oc4ccccc34)cc2)ccc1O[C@@H](Cc1ccccc1)C(=O)O

Source: ChEMBL document CHEMBL1132993, “Novel benzofuran and benzothiophene biphenyls as inhibitors of protein tyrosine phosphatase 1B with antihyperglycemic properties” (J Med Chem, 2000)
